Data set [1] has as its target T1, hCD44(21–178) (Homo sapiens, UniProt P16070). Put plainly: Isothermal Titration Calorimetry. It counts as binding. The note with it: 23°C, pH 6.7, 5% DMSO.
The target of data set [2] is T1, hCD44(21–178). Put plainly: NMR binding: 2D [1H,15N]-sofast-HMQC / 1D 1H-aliphatic spectra of 15N-hCD44. The note with it: for binding by 2D [1H,15N]-sofast-HMQC: 20 μM 15N-hCD44(21–178). The essentials: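 Human CD44 HA-binding domain (Q21–V178) was expressed in E. coli BL21(DE3) gold pLysS in M9 with 15NH4Cl, refolded from urea-solubilised inclusion bodies, and purified as monomer by size exclusion. 2D [1H,15N]-sofast-HMQC (48 scans) and 1D 1H (128 scans) spectra were recorded at 300 K in 50 mM phosphate, 150 mM NaCl, 0.02% NaN3, pH 6.7. Spectra were compared with and without test peptide.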

The target in data set [3] is T1, hCD44(21–178). As to the kind of experiment: ITC competition. Type of data set: binding.
Data set [4] deals with T1, hCD44(21–178). Put plainly: Saturation Transfer Difference. The note with it: saturating for 2 seconds at −0.28 ppm. It counts as binding. The essentials: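 STD spectra used 128 scans, with 2 s saturation on-resonance at −0.28 ppm and off-resonance reference at −10 ppm. Samples contained hCD44(21–178) and test ligand, with HA8 as positive control. Conditions: 300 K in 50 mM phosphate, 150 mM NaCl, 0.02% NaN3, pH 6.7, on a 600 or 700 MHz spectrometer with cryoprobe.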

In data set [5] the target is T1, hCD44(21–178). Put plainly: NMR displacement / ternary binding experiments by 2D [1H,15N]-sofast-HMQC.
The subject of another data set is DF1485 antibody. Put plainly: 2D [1H,13C]-HSQC of 13C-A6 peptide with antibody. The note with it: 5 μM 13C-A6 peptide, 4 μM DF1485. Type of data set: binding, mouse. Summed up:
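Test peptide carries a 13C-labelled N-acetyl methyl. 2D [1H,13C]-HSQC spectra were recorded without and with the mouse anti-CD44 monoclonal antibody DF1485 ([…]), using 64 scans and 4096 × 128 complex points. Conditions: 300 K, 600 or 700 MHz with cryoprobe, 50 mM phosphate, 150 mM NaCl, 0.02% NaN3, pH 6.7. Read-out was broadening or chemical shift change of the methyl signal.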

Data set [6] in a line: Solubility under binding study conditions. Type of data set: physicochemical. The note with it: under the binding study conditions.

Entries after “also recorded” stand apart in the source; their conditions may differ.

T1 sequence (P16070 21-178): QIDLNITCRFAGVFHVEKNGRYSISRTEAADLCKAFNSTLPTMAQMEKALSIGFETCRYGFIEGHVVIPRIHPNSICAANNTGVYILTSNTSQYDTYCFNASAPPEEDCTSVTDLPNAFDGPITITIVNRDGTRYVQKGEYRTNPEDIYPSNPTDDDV

For `CC(=O)N[C@H]1[C@H](O[C@H]2[C@H](O)[C@@H](O)[C@H](O[C@H]3[C@H](O)[C@@H](CO)O[C@@H](O[C@H]4[C@H](O)[C@@H](O)[C@H](O[C@H]5[C@H](O)[C@@H](CO)O[C@@H](O[C@H]6[C@H](O)[C@@H](O)[C@H](O[C@H]7[C@H](O)[C@@H](CO)OC(O)[C@@H]7NC(C)=O)O[C@@H]6C(=O)O)[C@@H]5NC(C)=O)O[C@@H]4C(=O)O)[C@@H]3NC(C)=O)O[C@@H]2C(=O)O)O[C@H](CO)[C@@H](O)[C@@H]1O[C@@H]1O[C@H](C(=O)O)[C@@H](O)[C@H](O)[C@H]1O` (stereo partly drawn) [HA8, [GlcNAc-GlcUA]4], the “enthalpy of binding ΔH (ITC)” value at hCD44(21–178) [1] (hCD44 73 μM titrated with 1.6 mM HA8) is -0.7 kcal/mol. In addition, the “chemical shift perturbations in 2D [1H,15N]-sofast-HMQC” value at hCD44(21–178) [2] (20 μM hCD44(21–178), 220 μM HA8, 300 K, pH 6.7) was “widespread perturbations”. In addition, the “ΔH of HA8 binding in presence of compound 3 (ITC)” value at hCD44(21–178) [3] (750-fold molar excess (55 mM) compound 3) was -0.83 kcal/mol. In addition, the “Kd of HA8 in presence of compound 3 (ITC)” value on hCD44(21–178) [3] (hCD44(21–178) incubated with 750-fold molar excess (55 mM) compound 3, titrated with 1.6 mM HA8, 23°C, pH 6.7, 5% DMSO) was found to be 37.5 µM. The STD effect entry on hCD44(21–178) [4] is listed as “significant STD effect”.

With Ac-SRPQGPFL-NH2, the “binding by 2D [1H,15N]-sofast-HMQC” value at hCD44(21–178) [2] (400 μM peptide) is “no significant binding”.

With Ac-KPSSPPEE-NH2 [A6 Peptide], the “direct interaction by ITC” value on hCD44(21–178) [1] (hCD44 73 μM titrated with 1 mM A6 peptide) was “absence of direct interactions”. Moreover, the “binding by 2D [1H,15N]-sofast-HMQC” value on hCD44(21–178) [2] (500 μM A6 peptide, pH 6.7, listed as A6) is “could not observe any significant binding”; at hCD44(21–178) [2] (500 μM A6 peptide, pH 6.7, listed as A6-peptide) it was “absence of appreciable binding”; on hCD44(21–178) [2] (500 μM A6 peptide, pH 6.7, listed as A6 peptide), “No appreciable binding”. Moreover, the “displacement of DF1485 antibody from hCD44(21–178)” value at hCD44(21–178) [5] (10 μM 15N-hCD44(21–178), 10 μM DF1485, addition of 500 μM A6 peptide) was “not displaced”. Moreover, the “binding to hCD44 in complex with HA8” value at hCD44(21–178) [5] (A6, 15N-labeled hCD44(21–178)) is “did not observe significant binding”. The “interaction between 13C-A6 peptide and DF1485 antibody” value in the data set on DF1485 antibody is reported as “no appreciable binding”.

In the case of H-RLVSYNGIIFFLK-NH2 [A5G27], the “binding by 2D [1H,15N]-sofast-HMQC” value at hCD44(21–178) [2] (200 μM A5G27) is “no evidence of binding”. The solubility result in data set [6] was “limited solubility; also recorded: fairly low solubility”.

(Values after publication PMC5271563 (ChemMedChem, 2016).)
